Assay outcomes deposited in PubChem by Johns Hopkins Ion Channel Center.
TRPC4 PAM: TRPC4 (mouse) allosteric potentiation. actives 0.42% (n = 310,000). Q9QUQ5. HEK293 TRPC4beta/mu-opioid, DAMGO EC20, Fluo-4 Ca2+ flux; active compounds read high. B-score at 10 µM;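 active means B-score of calcium response area above 5 SD of library B-scores, with initial fluorescence ratio within 5 SD of library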;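 further: B-score of integrated fluorescence ratio over time as area under calcium response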
TRPC6 activator: activates the mouse TRPC6 cation channel; HEK293-TRPC6 membrane potential dye fluorescence; active compounds read high; actives 0.13% (n = 310,000); AID 2550; B-score at 10 µM;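 active means B-score of the integrated fluorescence ratio above library mean plus 3 SD, and starting fluorescence ratio within library mean plus 5 SD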;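 further: higher score means more depolarization so channel activation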
Target sequence (Q61143 whole entry, looked up): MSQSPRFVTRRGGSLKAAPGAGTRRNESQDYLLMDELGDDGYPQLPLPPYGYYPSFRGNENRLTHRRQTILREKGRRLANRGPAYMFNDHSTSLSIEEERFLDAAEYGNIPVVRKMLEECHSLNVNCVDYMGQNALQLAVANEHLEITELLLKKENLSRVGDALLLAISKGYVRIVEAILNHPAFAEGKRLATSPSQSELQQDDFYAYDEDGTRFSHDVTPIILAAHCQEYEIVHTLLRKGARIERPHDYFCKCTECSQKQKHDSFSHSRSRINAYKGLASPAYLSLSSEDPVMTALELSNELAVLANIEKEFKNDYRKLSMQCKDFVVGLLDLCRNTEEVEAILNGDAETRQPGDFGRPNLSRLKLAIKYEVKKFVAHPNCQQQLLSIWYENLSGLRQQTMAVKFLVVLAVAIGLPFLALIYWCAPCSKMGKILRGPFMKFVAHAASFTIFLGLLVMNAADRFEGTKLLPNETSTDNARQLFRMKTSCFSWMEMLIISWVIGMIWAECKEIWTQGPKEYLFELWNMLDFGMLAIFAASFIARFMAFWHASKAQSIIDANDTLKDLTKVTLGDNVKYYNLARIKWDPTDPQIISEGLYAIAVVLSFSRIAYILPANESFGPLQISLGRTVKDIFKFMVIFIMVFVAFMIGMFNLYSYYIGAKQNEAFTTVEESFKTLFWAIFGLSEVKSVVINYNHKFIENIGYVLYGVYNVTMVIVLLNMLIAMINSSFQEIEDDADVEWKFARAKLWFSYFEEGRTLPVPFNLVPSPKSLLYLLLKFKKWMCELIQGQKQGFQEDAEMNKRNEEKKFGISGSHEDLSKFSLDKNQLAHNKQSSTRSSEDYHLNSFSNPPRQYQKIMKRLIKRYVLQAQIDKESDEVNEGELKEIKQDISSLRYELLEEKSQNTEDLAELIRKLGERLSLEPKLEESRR
TRPC4 inh: blocks the mouse TRPC4 cation channel; Q9QUQ5; HEK293 TRPC4beta/mu-opioid, DAMGO-evoked Fluo4 calcium flux; active compounds read low; B-score at 10 µM; actives 0.39% (n = 300,000);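 active means B-score over 3 SD under the library average, no early fluorescence shift, positive overall ratio signal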
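Test system – stable TRPC4beta/mu-opioid receptor HEK293 cells · Probe or stimulus – DAMGO, a submaximal dose followed by a maximal one · Dosing – one concentration per compound · Signal – Fluo4 calcium fluorescence by kinetic imaging, 5 s 1 Hz baseline · Evaluation – per-well B score of integrated baseline-normalized Fluo4 ratio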
TRPC4 agonist: TRPC4 (mouse) channel activation. HEK293 TRPC4beta/mu-opioid, Fluo4 calcium fluorescence; active compounds read high. AID 2237. Q9QUQ5. actives 0.49% (n = 310,000). B-score at 10 µM;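 active means B-score above 5 SD of library B-scores, and initial fluorescence ratio not above library mean plus 5 SD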;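 further: positive B-score marks a calcium rise read as TRPC4 activation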
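Technique: kinetic Fluo4 calcium fluorescence; Test system: TRPC4beta and mu-opioid receptor HEK293 stable cells; Measure: B-scored integrated calcium fluorescence ratio; Benchmarks: low control buffer alone, high control maximal DAMGO; Schedule: 45 min room-temperature Fluo4 loading, 110 s read.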
TRPC6 inh: inhibitors of mouse TRPC6 channel; B-score at 10 µM; Q61143; actives 1.1% (n = 310,000); HEK293-TRPC6, membrane potential dye, ACh-evoked depolarization; active compounds read low; AID 2553;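 active means B-score under library mean minus 3 SD, initial fluorescence not abnormally high, positive integrated signal ratio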;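 further: B-score derived from integrated fluorescence ratio over the kinetic read; more negative B-score means stronger inhibition of depolarization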
* marks the source's active call; other numbers are inactive results. Only some compounds are listed: those with a hit (about 2.3% of all), similar ones and a draw of the others.

What do the screens show for `CC(NCCCOc1cccc2ccccc12)c1ccccc1` (stereo not given)?
TRPC4 PAM: inactive; TRPC6 activator: inactive; TRPC4 inh: inactive; TRPC4 agonist: 69*; TRPC6 inh: inactive

Results for C/C(=N/NC(=O)c1ccc(Cn2cccn2)o1)c1cccc(NC(=O)c2ccncc2)c1 ?
TRPC4 PAM: inactive; TRPC6 activator: inactive; TRPC4 inh: -6*; TRPC4 agonist: 62*; TRPC6 inh: inactive

What do the screens show for `Cc1ccc(S(=O)(=O)CC(=O)N2CC(C)OC(C)C2)cc1` (stereo not given)?
TRPC4 PAM: inactive; TRPC6 activator: inactive; TRPC4 inh: inactive; TRPC4 agonist: inactive; TRPC6 inh: inactive

How did COc1ccc(C(=O)C2CCCN(C3Cc4ccccc4C3)C2)cc1OC (stereo not given) do in these assays?
TRPC4 PAM: inactive; TRPC6 activator: inactive; TRPC4 inh: inactive; TRPC4 agonist: 87*; TRPC6 inh: inactive

What do the screens show for `CCC1=C(OC(=O)N(CC)CC)N2C(=O)OC(=NCC(=O)OC)[C@]2(Cc2ccccc2)[C@H]2C1=CC[C@H]1C(=O)NC(=O)[C@H]12`?
TRPC4 PAM: inactive; TRPC6 activator: inactive; TRPC4 inh: inactive; TRPC4 agonist: inactive; TRPC6 inh: inactive

How did CCN(Cc1ccncc1)C(=S)Nc1ccccc1 do in these assays?
TRPC4 PAM: inactive; TRPC6 activator: inactive; TRPC4 inh: inactive; TRPC4 agonist: inactive; TRPC6 inh: inactive

What do the screens show for `O=C(/C=C/c1ccccc1Cl)N(c1ccccn1)C1CCCCC1`?
TRPC4 PAM: 16*; TRPC6 activator: inactive; TRPC4 inh: inactive; TRPC4 agonist: inactive; TRPC6 inh: inactive

How did COc1ccc(-c2nnn(CC(=O)NCCc3c[nH]c4ccccc34)n2)cc1OC do in these assays?
TRPC4 PAM: inactive; TRPC6 activator: inactive; TRPC4 inh: inactive; TRPC4 agonist: inactive; TRPC6 inh: inactive

Results for NC(N)=NC(=O)Cc1c(Cl)cccc1Cl ?
TRPC4 PAM: inactive; TRPC6 activator: inactive; TRPC4 inh: inactive; TRPC4 agonist: 46*; TRPC6 inh: inactive

Results for Cc1occc1C(=O)NC1CCCN(Cc2ccc(Cl)cc2)C1 (stereo not given) ?
TRPC4 PAM: inactive; TRPC6 activator: inactive; TRPC4 inh: inactive; TRPC4 agonist: 62*; TRPC6 inh: inactive

What do the screens show for `O=c1ccc(-c2nc3ccccc3n2Cc2ccccc2Cl)c[nH]1`?
TRPC4 PAM: inactive; TRPC6 activator: inactive; TRPC4 inh: inactive; TRPC4 agonist: inactive; TRPC6 inh: inactive

Results for CCOC(=O)C1(CCOc2ccccc2)CCN(Cc2ccc(CO)o2)CC1 ?
TRPC4 PAM: inactive; TRPC6 activator: inactive; TRPC4 inh: inactive; TRPC4 agonist: inactive; TRPC6 inh: inactive

What do the screens show for `CCN1/C(=C/C=C/c2sc3ccccc3[n+]2CC)Sc2ccccc21`?
TRPC4 PAM: inactive; TRPC6 activator: inactive; TRPC4 inh: inactive; TRPC4 agonist: 49*; TRPC6 inh: inactive

How did Cn1cc(C(=O)N2CCN(c3ccccc3)CC2)c(=O)c2cc(S(=O)(=O)N3CCCC3)ccc21 do in these assays?
TRPC4 PAM: inactive; TRPC6 activator: inactive; TRPC4 inh: inactive; TRPC4 agonist: inactive; TRPC6 inh: inactive

What do the screens show for `COC(=O)Cc1ccc(NC(=S)N2CCN(c3cc(Cl)ccc3C)CC2)cc1`?
TRPC4 PAM: inactive; TRPC6 activator: inactive; TRPC4 inh: inactive; TRPC4 agonist: inactive; TRPC6 inh: inactive

What do the screens show for `O=C(Cn1cc(S(=O)(=O)Cc2cccc(F)c2)c2ccccc21)N1CCOCC1`?
TRPC4 PAM: inactive; TRPC6 activator: inactive; TRPC4 inh: inactive; TRPC4 agonist: inactive; TRPC6 inh: inactive

How did CC(=O)c1nnn(-c2nc(N)nc(N(c3ccccc3)c3ccccc3)n2)c1C do in these assays?
TRPC4 PAM: inactive; TRPC6 activator: inactive; TRPC4 inh: inactive; TRPC4 agonist: inactive; TRPC6 inh: inactive

Results for CCN(CC)C(CNC(=O)c1cc(=O)[nH]c2ccccc12)c1ccccc1Cl (stereo not given) ?
TRPC4 PAM: inactive; TRPC6 activator: inactive; TRPC4 inh: inactive; TRPC4 agonist: inactive; TRPC6 inh: inactive

How did O=C(N=C1SC2CS(=O)(=O)CC2N1c1cccc(Cl)c1Cl)C1CC1 (stereo not given) do in these assays?
TRPC4 PAM: inactive; TRPC6 activator: inactive; TRPC4 inh: inactive; TRPC4 agonist: inactive; TRPC6 inh: inactive

Results for CCOCc1cn(CC(=O)c2ccc(Cl)cc2)c(C)nc1=N ?
TRPC4 PAM: inactive; TRPC6 activator: inactive; TRPC4 inh: -8*; TRPC4 agonist: inactive; TRPC6 inh: inactive

What do the screens show for `CCc1ccccc1NC(=S)N(CCCN(C)C)Cc1cc2cc3c(cc2[nH]c1=O)OCO3`?
TRPC4 PAM: inactive; TRPC6 activator: inactive; TRPC4 inh: -8*; TRPC4 agonist: inactive; TRPC6 inh: inactive

What do the screens show for `C=CCC(O)(CC=C)CNC(=O)c1ccc(OC)c(OC2CCN(C(C)=O)CC2)c1`?
TRPC4 PAM: inactive; TRPC6 activator: inactive; TRPC4 inh: inactive; TRPC4 agonist: inactive; TRPC6 inh: inactive

What do the screens show for `N#CCOC(=O)C1c2ccccc2Oc2ccccc21`?
TRPC4 PAM: inactive; TRPC6 activator: inactive; TRPC4 inh: inactive; TRPC4 agonist: inactive; TRPC6 inh: inactive

Results for Cc1cccc(Nc2c3c(nc4ccccc24)CCC3)c1 ?
TRPC4 PAM: inactive; TRPC6 activator: inactive; TRPC4 inh: -6*; TRPC4 agonist: inactive; TRPC6 inh: inactive

How did CC1=C[C@@H](C)[C@@H](c2ccccc2)OC1=O do in these assays?
TRPC4 PAM: inactive; TRPC6 activator: inactive; TRPC4 inh: inactive; TRPC4 agonist: 61*; TRPC6 inh: inactive

Results for O=S(=O)(c1ccccc1)c1nnn2c1nc(NC1CCN(Cc3ccccc3)CC1)c1cc(Cl)ccc12 ?
TRPC4 PAM: inactive; TRPC6 activator: inactive; TRPC4 inh: -6*; TRPC4 agonist: 148*; TRPC6 inh: inactive

What do the screens show for `Cc1cc(C)c(C(=O)c2ccc(C(=O)N3CCCCC3)cc2)c(C)c1`?
TRPC4 PAM: 16*; TRPC6 activator: inactive; TRPC4 inh: inactive; TRPC4 agonist: inactive; TRPC6 inh: inactive

Results for CCOc1ccc(C(C(=O)NCC2CCCO2)N(Cc2cccnc2)C(=O)c2snc(C(N)=O)c2N)cc1 (stereo not given) ?
TRPC4 PAM: inactive; TRPC6 activator: inactive; TRPC4 inh: -6*; TRPC4 agonist: inactive; TRPC6 inh: inactive

What do the screens show for `CCOC(=O)C1=NNC(C(=O)c2ccccc2)C1c1ccc(C)cc1` (stereo not given)?
TRPC4 PAM: inactive; TRPC6 activator: inactive; TRPC4 inh: -8*; TRPC4 agonist: inactive; TRPC6 inh: inactive

What do the screens show for `CCCCN(CC)CCCNC(=S)Nc1ccc2nc(N3CCN(C)CC3)cc(C)c2c1`?
TRPC4 PAM: inactive; TRPC6 activator: inactive; TRPC4 inh: inactive; TRPC4 agonist: inactive; TRPC6 inh: inactive

Results for CCCCNC(=O)c1sc(=S)n2c1[nH]c(=O)c1ccccc12 ?
TRPC4 PAM: inactive; TRPC6 activator: inactive; TRPC4 inh: inactive; TRPC4 agonist: 46*; TRPC6 inh: inactive
